In general, IC50 refers to the concentration at which inhibition is half-maximal.

Structures are written as SMILES. Activity calls are given as the source filed them. The calls are words filed in the database; no cut-off is given here.

Seven compounds from ChEMBL document CHEMBL1155974, “The nucleoside analogue D-carba T blocks HIV-1 reverse transcription” (J Med Chem, 2009) can be followed below.

Data set [1] has as its system TZM. The data set can be described thus: Cytotoxicity against human TZM cells at 5% (w/v) after 48 hrs by XTT assay. Format: cell-based. A digest of the protocol: (§1)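 Cells (TZM, GHOST, HuT-CCR5) incubated 48 h with five dilutions of compound; XTT substrate then added for a further 4–5 h, and viability read from conversion of the dye by live cells. Hydroxypropyl-β-cyclodextrin served as positive control for killing.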

Data set [2] is described as follows: Cytotoxicity against human GHOST cells at 5% (w/v) after 48 hrs by XTT assay. It is filed as cell-based. The method, boiled down: as §1
(In general: Tetrazolium assays rely on reduction of a dye to a coloured formazan, in cell work by metabolically active cells.)

Data set [3] is described as follows: Cytotoxicity against human Hut/CCR5 cells at 5% (w/v) after 48 hrs by XTT assay. It is filed as cell-based. Conditions: hut/ccr5, 48 h. The method, boiled down: as §1
The nature of data set [4]: Inhibition of HIV1 reverse transcriptase M41L/D67N/K70R/T215Y/K219Q mutant-mediated viral DNA synthesis in human HOS cells assessed as luciferase activity treated 3 hrs before infection measured after 48 hrs by luminescence assay. Conditions: Human immunodeficiency virus 1, HOS. It is filed as cell-based. The method, boiled down:
(§2)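 Single-cycle infection with a VSV-G-pseudotyped, Env-deleted HIV-1 luciferase vector carrying wt or NRTI-resistant RT, made by calcium phosphate transfection of 293 cells, harvested at 48 h and diluted 1:5. HOS or HSV-TK-expressing HOS 313 cells were seeded at 4000/well, pretreated with compound for 3 h, then infected for 48 h. Luciferase was normalized to untreated infection of the same RT variant. IC50 came from a four-parameter sigmoidal fit.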

Data set [5] in a line: Inhibition of HIV1 reverse transcriptase SSGR/T215Y mutant-mediated viral DNA synthesis in human HOS cells assessed as luciferase activity treated 3 hrs before infection measured after 48 hrs by luminescence assay. It is filed as cell-based. Conditions: Human immunodeficiency virus 1, HOS. A digest of the protocol:
as §2

Data set [6] relates to TZM. The data set can be described thus: Cytotoxicity against human TZM cells up to 10 uM after 48 hrs by XTT assay.
A short description of data set [7]: Cytotoxicity against human GHOST cells up to 10 uM after 48 hrs by XTT assay.
A short description of data set [8]: Cytotoxicity against human Hut/CCR5 cells up to 10 uM after 48 hrs by XTT assay. Conditions: hut/ccr5, 48 h.
Data set [9] addresses Human immunodeficiency virus type 1 reverse transcriptase (Human immunodeficiency virus 1) (UniProt Q72547). Nature of the data set: Inhibition of HIV1 reverse transcriptase-mediated viral DNA synthesis at 10 uM by PAGE.
Data set [10] shares this target. Nature of the data set: Inhibition of HIV1 reverse transcriptase-mediated viral DNA synthesis at 5 uM using TA template by PAGE in presence of thymidine triphosphate. The method, boiled down:
(§3)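 Competition primer-extension: labeled primer on DNA or RNA template of identical sequence (RNA reactions supplemented with RNase inhibitor), HIV-1 RT (1.0 µg), 10.0 µM each dATP/dCTP/dGTP. TTP:analog triphosphate at 1:5 or 1:1, totalling 10.0 µM; 37°, timed intervals, EDTA stop, 15% sequencing gel to score pausing.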

The target is the same in data set [11]. Nature of the data set: Inhibition of HIV1 reverse transcriptase-mediated viral DNA synthesis at 5 uM using UA template by PAGE in presence of thymidine triphosphate. A digest of the protocol: as §3
Data set [12] can be described thus: Inhibition of HIV1 reverse transcriptase M41L/D67N/K70R/T215Y/K219Q mutant-mediated viral DNA synthesis in human HOS-313 cells expressing HSV thymidine kinase assessed as luciferase activity treated 3 hrs before infection measured after 48 hrs by luminescence assay. Format: cell-based. Conditions: Human immunodeficiency virus 1, HOS-313. A digest of the protocol: as §2

A short description of data set [13]: Inhibition of HIV1 reverse transcriptase SSGR/T215Y mutant-mediated viral DNA synthesis in human HOS-313 cells expressing HSV thymidine kinase assessed as luciferase activity treated 3 hrs before infection measured after 48 hrs by luminescence assay. Format: cell-based. Conditions: Human immunodeficiency virus 1, HOS-313. A digest of the protocol:
as §2

Data set [14] addresses Human immunodeficiency virus type 1 reverse transcriptase (Human immunodeficiency virus 1) (UniProt Q72547). Nature of the data set: Ratio of IC50 for inhibition of HIV1 wild type reverse transcriptase-mediated viral DNA synthesis in human HOS cells to IC50 for inhibition of HIV1 wild type reverse transcriptase-mediated viral DNA synthesis in human HOS-313 cells expressing HSV thymidine kinase. Format: cell-based. A digest of the protocol:
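VSV-G-pseudotyped single-round HIV-1 luciferase vector (wt RT) made in 293 cells. HOS or HSV-TK-expressing HOS 313 cells, 4000/well, were pretreated 3 h with compound, infected 48 h, and luminescence read. Activity was normalized to untreated infections, and IC50 was taken from a four-parameter sigmoidal fit in each line.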

In the next data set the test system is HIV-1 M:B_Lai. The data set can be described thus: Antiviral activity against HIV1 LAI infected in human TZM cells assessed as inhibition of viral replication. It is filed as functional, organism-based. Conditions: Human immunodeficiency virus 1, LAI. The method, boiled down:
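Single-cycle inhibition assay in TZM (HeLa-derived indicator) cells infected with replication-competent wild-type HIV-1 LAI across a range of compound concentrations; IC50 reported.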

In the case of `CC(O)COC[C@H]1O[C@@H]2O[C@H]3[C@H](O)[C@@H](O)[C@@H](O[C@H]4[C@H](O)[C@@H](O)[C@@H](O[C@H]5[C@H](O)[C@@H](O)[C@@H](O[C@H]6[C@H](O)[C@@H](O)[C@@H](O[C@H]7[C@H](O)[C@@H](O)[C@@H](O[C@H]8[C@H](O)[C@@H](O)[C@@H](O[C@H]1[C@H](O)[C@H]2O)O[C@@H]8COCC(C)O)O[C@@H]7COCC(C)O)O[C@@H]6COCC(C)O)O[C@@H]5COCC(C)O)O[C@@H]4COCC(C)O)O[C@@H]3COCC(C)O` (stereo partly drawn) [2-HYDROXYPROPYL-BETA-CYCLODEXTRIN], the Activity (in the data set with TZM [1]; in data set [2]; in data set [3]) was over 50% in each case.
`Cc1cn([C@H]2C[C@H](N=[N+]=[N-])[C@@H](CO)O2)c(=O)[nH]c1=O` [ZIDOVUDINE]: the concentration for half-maximal inhibition (IC50) in data set [4] stood at 20.1 nM; in [5] it was 39.6 nM.
Take `Cc1cccc2c1OP(=O)(OC[C@H]1C[C@@H](n3cc(C)c(=O)[nH]c3=O)C[C@@H]1O)OC2` (some centres not stated): the Activity entry (in the data set on TZM [6]; in [7]; in data set [8]) was “Non-toxic” in each case.
For `Cc1cn([C@H]2CC[C@@H](COP(=O)(O)OP(=O)(O)OP(=O)(O)O)O2)c(=O)[nH]c1=O`, the inhibition result in [9] was “Active”.
In the case of `Cc1cn([C@@H]2C[C@H](COP(=O)(O)OP(=O)(O)OP(=O)(O)O)[C@@H](O)C2)c(=O)[nH]c1=O`, the inhibition result in data set [9] and in data set [11] was “Active” in each case. Further, the inhibition entry in data set [10] is “inactive”.
Turning to `Cc1cn([C@@H]2C[C@H](CO)[C@@H](O)C2)c(=O)[nH]c1=O`, the IC50 is 1300 nM in data set [4]; 870 nM in data set [12]; 4600 nM in data set [5]; 1000 nM in [13]; 50 nM in the data set with HIV-1 M:B_Lai. For the same compound, in data set [14], the Ratio IC50 stood at 4. The Activity entry (in the data set on TZM [6]; in data set [7]; in data set [8]) was “Non-toxic” each time.
Take `Cc1cn([C@H]2C[C@H](O)[C@@H](COP(=O)(O)OP(=O)(O)OP(=O)(O)O)O2)c(=O)[nH]c1=O`: the inhibition result in data set [9] was “inactive”.
